CHOP inh – blocks CHOP induction under ER stress | actives 3.8% (n = 220,000) | inhibition, % at 10 µM | CHO-K1 CHOP-promoter luciferase, tunicamycin-induced, 15-18 h;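 active = compounds that reduced the stress-induced luciferase reporter signal by more than about 70% of percent inhibition, limit read from the data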;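 note: 0% = tunicamycin plus vehicle and 100% = wells without tunicamycin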
CHOP UPR activ – apoptotic UPR (CHOP) activation | CHO-CHOP luciferase reporter, luminescence; percent of tunicamycin response over DMSO baseline | activation, % at 10 µM | actives 0.34% (n = 330,000);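 active = at 10 µM dose, activation of 40% or more, normalized to positive control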;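 note: 100% = tunicamycin at 10 µg/mL and 0% = DMSO alone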
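Assay system: CHO-CHOP cells, stable luciferase reporter of PERK-eIF2a-CHOP signalling / Buffer or medium: F12 plus 10% serum / Compound dosing: one dose, 10 µM in 0.5% DMSO / Times: 6 h compound treatment, 37 °C / Technique: luciferase luminescence / Read-out: % reporter activation, DMSO baseline versus tunicamycin full activation / Benchmarks: tunicamycin and DMSO controls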
PvdQ inh – blocks Pseudomonas aeruginosa PvdQ acylase activity. actives 0.063% (n = 340,000). inhibition, % at 10 µM. AID 488965. purified PvdQ acylase, fluorescence plate reader; in the data active = inhibition above about 30%, passing the limit was not always enough;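 note: 0% = vehicle neutral wells and 100% = reference inhibitor wells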
XBP1 UPR activ – activators of adaptive arm of unfolded protein response (XBP1); CHO-XBP1 luciferase reporter, IRE1-XBP1 UPR activation, luminescence; percent of tunicamycin response, DMSO as zero; activation, % at 20 µM; actives 0.33% (n = 330,000);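 active = versus positive control, 20 µM dose yields 30% or more activation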;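 note: 100% = tunicamycin at 10 µg/mL and 0% = DMSO only wells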
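incubation = overnight seeding at 37 °C, 6 h compound treatment at 37 °C | assay system = CHO-XBP1 cells stably carrying IRE1-XBP1-driven luciferase reporter | input = 1000 cells per well | detection = luciferase luminescence | dosing = single point, 20 µM final compound, 1% DMSO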
Starred values were filed as active, the others as inactive; x = no result shown; ! = not confirmed by another sample. Only a selection was taken, and hits are over-represented in it overall.

SMILES	CHOP inh	CHOP UPR activ	PvdQ inh	XBP1 UPR activ
CN(C)c1nc(-c2ccc([N+](=O)[O-])cc2)cs1	72*	3	6	-2
Cc1ccc(NC(=O)CCC(=O)OCCCC(F)(F)C(F)(F)F)cc1	22	-3	-9	2
Cc1cccc(NC(=O)c2nc[nH]c2C(=O)N[C@@H](C)C(=O)OCc2ccccc2)c1	90*	0	-13	-5
CCCCOc1ccc(NC(=O)Nc2nnc(C)s2)cc1	-6	1	-6	2
C=CCn1c(SCC(O)Cn2c3ccccc3c3ccccc32)nnc1-c1ccco1 (stereo not given)	77*	-2	-15	2
COC(=O)N=Nc1c(O)n(Cc2ccccc2)c2ccccc12	7	2	-1	0
CCCCc1oc2ccccc2c1C(=O)c1cc(I)c(OCCN(CC)CC)c(I)c1	86*!	3	3	-6
Cc1cc(=O)n2nc(N3CCCC(C(=O)NC4CCCCC4C)C3)sc2n1 (stereo not given)	x	0	-9	-2
COc1ccc(C)cc1NS(=O)(=O)c1ccc(Cl)nc1	x	1	-9	-2
CCOC(=O)c1cc(CC)sc1NC(=O)CC1Sc2ccc(C(F)(F)F)cc2NC1=O (stereo not given)	82*	1	5	-1
N#CC(C(=O)Nc1ccc(Cl)cc1)=C1Nc2ccccc2N1	90*	2	12	4
O=C(O)CC/C(=C\c1ccc(N2CCCC2)c([N+](=O)[O-])c1)c1nc2ccccc2s1	95*	-2	1	-2
O=C(CNc1ccc2ccccc2c1)N/N=C/C=C/c1cccc([N+](=O)[O-])c1	90*	1	-15	-1
O=C1CC(c2ccco2)Cc2nc(Nc3ccc(F)cc3)ncc21 (stereo not given)	49	1	0	-3
CCOC(=O)C1=C(C)N(C)C(C)=C(C(=O)OCC)C1c1ccc(C(=O)OC)cc1	28	-1	7	-2
Cc1c(C(=O)Nc2cccc(Cl)c2)oc2ccc(S(=O)(=O)N3CCC4(CC3)OCCO4)cc12	32	5	-2	0
O=C(Nc1ccc(Cl)cc1)Nc1nnc(-c2ccncc2)s1	87*	x	2	x
O=C(Nc1ncn[nH]1)c1ccc(Cl)c(Cl)c1	x	3	-4	4
COc1ccc([N+](=O)[O-])cc1N(CC(=O)N1CCOCC1)S(C)(=O)=O	4	-2	-8	-5
C=C[C@](C)(CC[C@@]1(C)C(C)CC(OC2OC(C)C(OC3OC(COC(C)=O)C(O)C(O)C3O)C(O)C2O)[C@@]2(C)C(C)=CCCC12)OC1OC(C)C(O[C@@H]2O[C@@H](C)C(O)C(O)[C@H]2O)C(O)C1O (stereo not given in full)	x	1	3	-1
CCOC(=O)c1ccc(Oc2nc(SC)nc(N(C)C)n2)cc1	69	-1	-5	-2
CC1CCCCC1NC(=O)c1cn(C)c2ccc(S(=O)(=O)N3CCCC3)cc2c1=O (stereo not given)	23	-2	-18	-2
CCC(SC1=NCCS1)C(=O)Nc1nnc(-c2ccccc2OC)s1 (stereo not given)	86*	2	-8	2
CC1=C(C(=O)OC(C)C)C(c2cccnc2)C2=C(CCCC2=O)N1 (stereo not given)	91*	-2	5	0
O=C(Nc1ccc(Cl)c([N+](=O)[O-])c1)Nc1nc2ccccc2s1	92*	2	x	0
SMILES	CHOP inh	CHOP UPR activ	PvdQ inh	XBP1 UPR activ
CC(C)c1ccc(N2C(=O)CC(Sc3ncn[nH]3)C2=O)cc1 (stereo not given)	-52	2	-24	0
C=CCNc1nc(Nc2ccc([N+](=O)[O-])cc2)nc(OC)n1	12	0	-10	6
Cn1c(=O)[nH]c(=O)c2c1nc(CN1CCN(c3cccc(Cl)c3)CC1)n2CCc1ccccc1	82*	1	1	2
Cc1ccc(S(=O)(=O)Nc2ccc(O)c3ncccc23)cc1	73*	-1	1	-1
Cc1cc(Br)cc(Br)c1OCC(=O)NNC(=O)Nc1ccccc1	x	-1	-9	-1
C=C(C(=O)O)C1CCC2(C)CCCC(C)(O)C2C1 (stereo not given)	0	-1	-3	0
N#Cc1nc(-c2ccc(F)cc2)oc1NCc1ccccc1	82*	1	5	1
O=C(Cc1cccs1)Nc1nnc(SCc2ccc(Br)cc2)s1	76*	-1	3	0
CC1CCCC(NC(=S)NC(=O)c2ccccc2Br)C1C (stereo not given)	89*	-1	-8	-2
NC(=O)N/N=C\c1cc(Br)ccc1O	37	0	2	-2
CCCN(CCC)c1nc(NC2CCN(C(=O)OCC)CC2)nc(OC)n1	72*	2	12	-5
Cn1c(=O)[nH]c2c(c1=O)CCO2	x	x	3	x
O=C(CSc1nc(-c2ccccc2)nc2c1Cc1ccccc1O2)Nc1ccc(C(=O)O)cc1	77*	x	-4	x
COc1ccccc1N1CCN(C(=O)c2ccc(C(C)(C)C)cc2)CC1	96*	0	4	-1
CC(C)c1ccc(/C=C2\SC(=O)N(CC(=O)NC3CCS(=O)(=O)C3)C2=O)cc1 (stereo not given)	x	8	-7	4
Cc1ccccc1C(=NC(=O)c1ccccc1)c1ccccc1	72*	1	2	-1
CCOc1ccc(NC(=O)CN2C(=O)COc3ccc(Cl)cc32)cc1	76*	0	-9	2
O=C1CC(c2ccco2)Cc2nc(NCC3CCCO3)ncc21 (stereo not given)	82*	-1	-10	-2
Cc1ccc(/C=C/C(=O)c2ccccc(=O)c2O)cc1C	71*	x	-2	x
O=C(Nc1ccc(S(=O)(=O)Nc2ccccc2)cc1)C1COc2ccccc2O1 (stereo not given)	85*	0	-4	-4
Cc1ccc(NC(=O)CCC(=O)NNC(=O)COc2ccc([N+](=O)[O-])cc2)c(C)c1	x	0	-12	0
CCCCCCCCNC(=O)CCNC(=O)c1ccc(C(C)(C)C)cc1	93*	0	5	-2
Cc1ccc(S(=O)(=O)N(CC(=O)Nc2cccc([N+](=O)[O-])c2)C2CCCCC2)cc1	23	0	-7	-5
CC(C)CCn1nnnc1CN1CCN(C(c2ccccc2)c2ccccc2)CC1	25	2	-11	1
CCOC(=O)C1=C(c2ccccc2)N=c2s/c(=C\c3cccc(O)c3)c(=O)n2C1c1cccs1 (stereo not given)	90*	5	-4	6
Cc1ccc(S(=O)(=O)CCC(=O)OCC(=O)NCC(=O)Nc2c(C)cc(C)cc2C)cc1	x	0	5	-2
CCOC(=O)c1c(C)[nH]c(C(=O)CSc2nc(C)cc(C)n2)c1C	45	-2	1	5

Screening results: PubChem, several laboratories
